From ChEMBL document CHEMBL4257542, “Design, synthesis, and evaluation of bitopic arylpiperazine-phthalimides as selective dopamine D3 receptor agonists” (Medchemcomm, 2018)
“And” between values parts separate entries of the source, which are not always exact repeats. Equal values may be shown once.

How the values were obtained:
D(2) dopamine receptor [1] = target: T1, D(2) dopamine receptor (Homo sapiens, UniProt P14416); test: Displacement of [3H]-sulpiride from human D2 receptor expressed in HEK293 cells at 100 nM after 150 mins by liquid scintillation counting method relative to control; assay type: cell-based
D(2) dopamine receptor [2] = target: T1, D(2) dopamine receptor; test: Displacement of [3H]-sulpiride from human D2 receptor expressed in HEK293 cells at 30 uM after 150 mins by liquid scintillation counting method relative to control; assay type: cell-based
In short: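 HEK 293 cells transiently transfected with D2R plasmid, kept in serum-free MEM for 4 h and then serum-containing MEM for 24 h, seeded and left overnight. Whole cells were incubated with 2.2 nM [3H]-sulpiride plus test compound for 150 min at 4 °C, rinsed with ice-cold MEM, and lysed in 1% SDS. Bound radioactivity was read by liquid scintillation counting.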

D(2) dopamine receptor [3] = target: T1, D(2) dopamine receptor; test: Displacement of [3H]-sulpiride from human D2 receptor expressed in HEK293 cells after 150 mins by liquid scintillation counting method; assay type: cell-based
In short: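 HEK 293 cells transfected with D2R plasmid, cultured in MEM without then with fetal bovine serum (4 h, 24 h). Seeded overnight, then intact cells incubated with [3H]-sulpiride (2.2 nM) plus compounds for 150 min at 4 °C. Cells were rinsed in ice-cold MEM, lysed in 1% SDS, and counted by liquid scintillation. IC50 from nonlinear dose-response fit; Ki by Cheng-Prusoff.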

Homo sapiens = organism: Homo sapiens; test: Selectivity ratio of Ki for human D2 receptor expressed in HEK293 cells to Ki for human D3 receptor expressed in HEK293 cells; assay type: cell-based
D(3) dopamine receptor [4] = target: T2, D(3) dopamine receptor (Homo sapiens, UniProt P35462); test: Displacement of [3H]-sulpiride from human D3 receptor expressed in HEK293 cells after 150 mins by liquid scintillation counting method; assay type: cell-based
D(3) dopamine receptor [5] = target: T2, D(3) dopamine receptor; test: Potency index, ratio of quinpirole EC50 to compound EC50 for agonist activity at human D3 receptor expressed in HEK293 cells; assay type: functional, cell-based
D(3) dopamine receptor [6] = target: T2, D(3) dopamine receptor; test: Potency index, ratio of N-(4-(4-(2,4-dichlorophenyl)piperazin-1-yl)butyl)-1H-indole-2-carboxamide hydrochloride Ki to compound Ki for displacement of [3H]-sulpiride from human D3 receptor expressed in HEK293 cells; assay type: cell-based
D(3) dopamine receptor [7] = target: T2, D(3) dopamine receptor; test: Agonist activity at human D3 receptor expressed in HEK293 cells assessed as inhibition of forskolin-induced cAMP accumulation after 4 hrs by luciferase reporter gene assay; assay type: functional, cell-based

T2 sequence (P35462 whole entry): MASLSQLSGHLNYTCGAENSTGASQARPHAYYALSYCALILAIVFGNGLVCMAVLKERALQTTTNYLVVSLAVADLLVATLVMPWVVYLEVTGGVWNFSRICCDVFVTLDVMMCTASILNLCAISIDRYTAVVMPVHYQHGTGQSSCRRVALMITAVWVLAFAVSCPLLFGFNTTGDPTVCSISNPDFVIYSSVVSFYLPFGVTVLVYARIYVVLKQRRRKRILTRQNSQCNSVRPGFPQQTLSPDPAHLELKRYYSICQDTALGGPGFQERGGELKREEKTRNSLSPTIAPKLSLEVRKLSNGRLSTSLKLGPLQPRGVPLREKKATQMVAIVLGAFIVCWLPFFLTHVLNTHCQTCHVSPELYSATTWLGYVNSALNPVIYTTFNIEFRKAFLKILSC
T1 sequence (P14416 whole entry): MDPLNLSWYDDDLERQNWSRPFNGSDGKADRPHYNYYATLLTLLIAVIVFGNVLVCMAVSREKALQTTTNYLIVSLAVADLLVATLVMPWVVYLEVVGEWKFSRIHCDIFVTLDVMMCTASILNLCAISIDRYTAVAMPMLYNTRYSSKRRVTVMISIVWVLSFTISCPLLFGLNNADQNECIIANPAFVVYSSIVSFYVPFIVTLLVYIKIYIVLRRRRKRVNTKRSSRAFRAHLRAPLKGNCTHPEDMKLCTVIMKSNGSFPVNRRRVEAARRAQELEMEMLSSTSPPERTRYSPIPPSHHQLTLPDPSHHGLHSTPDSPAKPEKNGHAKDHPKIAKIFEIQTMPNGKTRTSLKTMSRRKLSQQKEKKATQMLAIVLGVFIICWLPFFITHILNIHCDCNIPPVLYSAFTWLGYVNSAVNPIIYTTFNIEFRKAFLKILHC

Row | inhibition (D(2) dopamine receptor [1]) | SMILES | other results
1 | 10.3% | O=C1c2ccccc2C(=O)N1CCCCN1CCN(c2c(F)cccc2F)CC1 | 
2 | 64.8% | O=C1c2ccccc2C(=O)N1CCCCN1CCN(c2cccc(Cl)c2)CC1 | 
3 | 31.8% | O=C1c2ccccc2C(=O)N1CCCCN1CCN(c2ccccc2F)CC1 | 
4 | 28.7% | O=C1c2ccccc2C(=O)N1CCCCN1CCN(c2ccccc2Cl)CC1 | 
5 | -6.3% | O=C1c2ccccc2C(=O)N1CCCCN1CCN(c2ccc(F)cc2)CC1 | 
6 | 30.2% | O=C1c2ccccc2C(=O)N1CCCCN1CCN(c2ccc(Cl)cc2Cl)CC1 | 
7 | 37.9% and 44% | O=C1c2ccccc2C(=O)N1CCCCN1CCN(c2cccc(C(F)(F)F)c2)CC1 | 
8 | 2.8% | O=C1c2ccccc2C(=O)N1CCCCN1CCN(c2ccc(Cl)cc2F)CC1 | 
9 | 70.3% | O=C1c2ccccc2C(=O)N1CCCCN1CCN(c2cccc(Cl)c2Cl)CC1 | 
10 | 17.7% | O=C1c2ccccc2C(=O)N1CCCCN1CCN(c2cccc(F)c2F)CC1 | Ratio Ki (Homo sapiens): 112; Ki (D(3) dopamine receptor [4]): 19.3 nM; Ratio EC50 (D(3) dopamine receptor [5]): 199 to 200; Ratio Ki (D(3) dopamine receptor [6]): 21; EC50 (D(3) dopamine receptor [7]): 0.00048 nM; Ki (D(2) dopamine receptor [3]): 2160 nM

More lines, now with the values behind:

Row | SMILES | inhibition (D(2) dopamine receptor [1]) | other results
11 | CCN1CCCC1CNC(=O)c1cc(S(N)(=O)=O)ccc1OC (configuration not stated) | 92.2% | 
12 | O=C1c2ccccc2C(=O)N1CCCCN1CCC(n2c(=O)[nH]c3cc(Cl)ccc32)CC1 | 56.1% | 
13 | O=C(NCCCCN1CCN(c2ccc(Cl)cc2Cl)CC1)c1cc2ccccc2[nH]1 | 22.7% | inhibition (D(2) dopamine receptor [2]): < 50%; Ki (D(2) dopamine receptor [3]): > 23900 nM
14 | O=C(CCCCN1CCN(c2ccccc2F)CC1)Nc1nc2ccccc2s1 |  | Ratio Ki (Homo sapiens): 45
15 | COc1ccccc1C1CCN(CCCCN2C(=O)c3ccccc3C2=O)CC1 | 92.2% | 
16 | O=C1c2ccccc2C(=O)N1CCCCN1CCN(c2ccc(F)cc2F)CC1 | 4.8% | 
17 | O=C(NCCCCN1CCN(c2cccc(Cl)c2Cl)CC1)c1cc2ccccc2[nH]1 |  | EC50 (D(3) dopamine receptor [7]): 0.026 nM
18 | O=C1c2ccccc2C(=O)N1CCCCN1CCN(c2cc(C(F)(F)F)ccc2F)CC1 | -4.7% | 
19 | O=C(CCCCN1CCN(c2ccc(Cl)cc2Cl)CC1)Nc1nc2ccccc2s1 |  | Ratio Ki (Homo sapiens): 63.8
